Data published in ChEMBL document CHEMBL1121685, “Development of new mitomycin C and porfiromycin analogues” (J Med Chem, 1981).

Experiments:
Mus musculus [1] = assay: Antitumor activity against P-388 murine leukemia cells in CDF1 female mice after intraperitoneal administration at the specified optimal dose of 25.6 mg/kg; assay type: functional
Mus musculus [2] = assay: Minimum effective dose that show activity against P-388 murine leukemia cells in CDF1 female mice, after intraperitoneal administration (optimal dose is 25.6 mg/kg); assay type: functional; conditions: P388, ip, read-out: MED
Procedure, shortened: (§1)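 10⁶ P-388 ascites cells implanted ip in CDF₁ female mice. Six mice per dose, 10 saline-injected controls, and a concurrent mitomycin C reference group. %T/C = median survival time of treated/control × 100. MED is the lowest dose giving %T/C > 125. Therapeutic ratio = optimal dose/MED.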

[3] = Therapeutic ratio is expressed as ratio of optimal dose and minimum effective dose; assay type: ADME; conditions: mouse; read-out: TR; procedure, shortened: as §1
Mus musculus [4] = assay: Antitumor activity against P-388 murine leukemia cells in CDF1 female mice after intraperitoneal administration at the specified optimal dose of 12.8 mg/kg; assay type: functional
Mus musculus [5] = assay: Minimum effective dose that show activity against P-388 murine leukemia cells in CDF1 female mice, after intraperitoneal administration (optimal dose is 12.8 mg/kg); assay type: functional; conditions: P388, ip, read-out: MED; procedure, shortened: as §1
Mus musculus [6] = assay: Effect of compound on total white blood cell count in BDG1 male mice, after intraperitoneal administration at a dose of 67.9 mg/kg on day 3; assay type: functional
Procedure, shortened: (§2)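 Single ip dose given on day 0 to BDG₁ male mice. Total white blood cell count measured on days 3, 5 and 7, expressed as % change from control. Highest dose was at the LD₅₀, or at twice the optimal dose where so footnoted. Significance reported at p ≤ 0.05 and p ≤ 0.01. D marks death of one or more mice.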

Mus musculus [7] = assay: Effect of compound on total white blood cell count in BDG1 male mice, after intraperitoneal administration at a dose of 90.5 mg/kg on day 5; assay type: functional
Mus musculus [8] = assay: Effect of compound on total white blood cell count in BDG1 male mice, after intraperitoneal administration at a dose of 90.5 mg/kg on day 3; assay type: functional
Mus musculus [9] = assay: Minimum effective dose that show activity against P-388 murine leukemia cells in CDF1 female mice, after intraperitoneal administration (optimal dose is 6.4 mg/kg); assay type: functional; conditions: P388, ip, read-out: MED; procedure, shortened: as §1
Mus musculus [10] = assay: Antitumor activity against P-388 murine leukemia cells in CDF1 female mice after intraperitoneal administration at the specified optimal dose of 6.4 mg/kg; assay type: functional
Mus musculus [11] = assay: Effect of compound on total white blood cell count in BDG1 male mice, after intraperitoneal administration at a dose of 6.4 mg/kg on day 5; assay type: functional; procedure, shortened: as §2
Mus musculus [12] = assay: Effect of compound on total white blood cell count in BDG1 male mice, after intraperitoneal administration at a dose of 25.6 mg/kg on day 3 (highest dose was twice the optimal dose); assay type: functional
Mus musculus [13] = assay: Effect of compound on total white blood cell count in BDG1 male mice, after intraperitoneal administration at a dose of 12.8 mg/kg on day 5; assay type: functional
Procedure, shortened: (§3)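 BDG₁ male mice received a single ip dose on day 0. The dose series topped out at the LD₅₀ level, or at twice the optimal dose for some agents. Total white blood cell count was taken on days 3, 5 and 7 and expressed as % change from untreated controls. Significance was set at p ≤ 0.05 or p ≤ 0.01.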

Mus musculus [14] = assay: Effect of compound on total white blood cell count in BDG1 male mice, after intraperitoneal administration at a dose 6.4 mg/kg on day 7; assay type: functional; procedure, shortened: as §3
Mus musculus [15] = assay: Effect of compound on total white blood cell count in BDG1 male mice, after intraperitoneal administration at a dose of 12.8 mg/kg on day 3; assay type: functional; procedure, shortened: as §3
Mus musculus [16] = assay: Effect of compound on total white blood cell count in BDG1 male mice, after intraperitoneal administration at a dose of 6.4 mg/kg on day 3; assay type: functional; procedure, shortened: as §2
Mus musculus [17] = assay: Antitumor activity against P-388 murine leukemia cells in CDF1 female mice after intraperitoneal administration at the specified optimal dose of 3.2 mg/kg; assay type: functional
Mus musculus [18] = assay: Minimum effective dose that show activity against P-388 murine leukemia cells in CDF1 female mice, after intraperitoneal administration (optimal dose is 3.2 mg/kg); assay type: functional; conditions: P388, ip, read-out: MED; procedure, shortened: as §1
Mus musculus [19] = organism: Mus musculus; assay: Degree of leukopenia produced by compound is assessed form Percent change in white cells on days 5; assay type: functional; procedure, shortened: as §3
Mus musculus [20] = organism: Mus musculus; assay: Half-wave potential produced by the compound at their optimal dose; assay type: functional; parameters: unit not given here
Mus musculus [21] = assay: Activity of compound dose of 24 mg/kg/day against Murine B-16 Melanocarcinoma in mice; assay type: functional
Mus musculus [22] = assay: Activity of compound dose of 3 mg/kg/day against Murine B-16 Melanocarcinoma in mice; assay type: functional
Mus musculus [23] = assay: Activity of compound dose of 1.5 mg/kg/day against Murine B-16 Melanocarcinoma in mice; assay type: functional
Mus musculus [24] = assay: Number of tumored survivors, 45 days after administration of compound at a dose of 12 mg/kg/day in mice; assay type: functional
Mus musculus [25] = assay: Effect of compound on total white blood cell count in BDG1 male mice, after intraperitoneal administration at a dose of 45 mg/kg on day 5; assay type: functional; procedure, shortened: as §2
Mus musculus [26] = assay: Activity of compound dose of 6 mg/kg/day against Murine B-16 Melanocarcinoma in mice; assay type: functional
Mus musculus [27] = assay: Number of tumored survivors, 45 days after administration of compound at a dose of 24 mg/kg/day in mice; assay type: functional
Mus musculus [28] = assay: Effect of compound on total white blood cell count in BDG1 male mice, after intraperitoneal administration at a dose of 45 mg/kg on day 3; assay type: functional; procedure, shortened: as §2
Mus musculus [29] = assay: Effect of compound on total white blood cell count in BDG1 male mice, after intraperitoneal administration at a dose of 25.3 mg/kg on day 3; assay type: functional
Procedure, shortened: (§4)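 Single ip dose given on day 0 to BDG1 male mice over a descending dose series. Total white blood cell count is expressed as % change from untreated control on days 3, 5 and 7. Significance is flagged at p ≤ 0.05 and p ≤ 0.01.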

Mus musculus [30] = assay: Activity of compound dose of 12 mg/kg/day against Murine B-16 Melanocarcinoma in mice; assay type: functional
Mus musculus [31] = assay: Effect of compound on total white blood cell count in BDG1 male mice, after intraperitoneal administration at a dose of 25.3 mg/kg on day 7; assay type: functional; procedure, shortened: as §4
Mus musculus [32] = assay: Effect of compound on total white blood cell count in BDG1 male mice, after intraperitoneal administration at a dose of 33.8 mg/kg on day 3; assay type: functional; procedure, shortened: as §4
Mus musculus [33] = assay: Number of cured survivors, 45 days after administration of compound at a dose of 12 mg/kg/day in mice; assay type: functional
Mus musculus [34] = assay: Number of cured survivors, 45 days after administration of compound at a dose of 24 mg/kg/day in mice; assay type: functional
Mus musculus [35] = assay: Effect of compound on total white blood cell count in BDG1 male mice, after intraperitoneal administration at a dose of 33.8 mg/kg on day 5; assay type: functional; procedure, shortened: as §4
Mus musculus [36] = assay: Effect of compound on total white blood cell count in BDG1 male mice, after intraperitoneal administration at a dose of 45 mg/kg on day 7; assay type: functional; procedure, shortened: as §2
Mus musculus [37] = assay: Effect of compound on total white blood cell count in BDG1 male mice, after intraperitoneal administration at a dose of 33.8 mg/kg on day 7; assay type: functional; procedure, shortened: as §4
Mus musculus [38] = assay: Effect of compound on total white blood cell count in BDG1 male mice, after intraperitoneal administration at a dose of 25.3 mg/kg on day 5; assay type: functional; procedure, shortened: as §4

Compound | T/C (Mus musculus [1]) [%] | minimal effective dose (Mus musculus [2]) [mg/kg] | selectivity ratio [3] | T/C (Mus musculus [4]) [%] | minimal effective dose (Mus musculus [5]) [mg/kg] | other results
C=C(Cl)CNC1=C(C)C(=O)C2=C(C1=O)[C@H](COC(N)=O)C1(OC)[C@@H]3N[C@@H]3CN21 (stereo not given in full) | 178 | 3.2 | 8 |  |  | 
COC12[C@@H]3N[C@@H]3CN1C1=C(C(=O)C(NCc3ccccc3)=C(C)C1=O)[C@@H]2COC(N)=O (stereo not given in full) |  |  | 8 | 188 | 1.6 | 
C#CC(C)(C)NC1=C(C)C(=O)C2=C(C1=O)[C@H](COC(N)=O)C1(OC)[C@@H]3N[C@@H]3CN21 (stereo not given in full) | 178 | 1.6 | 16 |  |  | 
COC12[C@@H](COC(N)=O)C3=C(C(=O)C(C)=C(NCCCO)C3=O)N1C[C@@H]1[C@H]2N1C (stereo not given in full) | 239 | 1.6 | 16 |  |  | Change (Mus musculus [6]): -85%; Change (Mus musculus [7]): -72%; Change (Mus musculus [8]): -78%
COC12[C@@H](COC(N)=O)c3c(O)c(N=C4C=CC(=O)C=C4)c(C)c(O)c3N1C[C@@H]1[C@H]2N1C (stereo not given in full) |  |  | 4 |  |  | minimal effective dose (Mus musculus [9]): 1.6 mg/kg; T/C (Mus musculus [10]): 137%
COC12[C@@H](COC(N)=O)C3=C(C(=O)C(C)=C(NC4CC4)C3=O)N1C[C@@H]1[C@H]2N1C (stereo not given in full) |  |  | 2 | 167 |  | 
COC(=O)CNC1=C(C)C(=O)C2=C(C1=O)[C@H](COC(N)=O)C1(OC)[C@@H]3N[C@@H]3CN21 (stereo not given in full) |  |  | 32 | 300 |  | Change (Mus musculus [11]): -55%; Change (Mus musculus [12]): -65%; Change (Mus musculus [13]): -68%; Change (Mus musculus [14]): -21%; Change (Mus musculus [15]): -55%; Change (Mus musculus [16]): -39%
COC12[C@@H]3N[C@@H]3CN1C1=C(C(=O)C(NCc3ccc(S(N)(=O)=O)cc3)=C(C)C1=O)[C@@H]2COC(N)=O (stereo not given in full) | 150 | 6.4 | 4 |  |  | 
COC12[C@@H](COC(N)=O)C3=C(C(=O)C(C)=C(NCc4ccco4)C3=O)N1C[C@@H]1[C@H]2N1C (stereo not given in full) | 261 | 1.6 | 16 |  |  | 
COC12[C@@H]3N[C@@H]3CN1C1=C(C(=O)C(NCC(N)=O)=C(C)C1=O)[C@@H]2COC(N)=O (stereo not given in full) |  |  | 16 |  |  | minimal effective dose (Mus musculus [9]): 0.4 mg/kg; T/C (Mus musculus [10]): 217%
COC12[C@@H]3N[C@@H]3CN1C1=C(C(=O)C(NCCc3ccccc3)=C(C)C1=O)[C@@H]2COC(N)=O (stereo not given in full) | 194 | 1.6 |  |  |  | 
COC1=C(C)C(=O)C2=C(C1=O)[C@H](COC(N)=O)C1(OC)[C@H]3[C@@H](CN21)N3C (stereo not given in full) |  |  | 8 |  |  | T/C (Mus musculus [17]): 180%; minimal effective dose (Mus musculus [18]): 0.4 mg/kg
COC12[C@@H]3N[C@@H]3CN1C1=C(C(=O)C(NCCCO)=C(C)C1=O)[C@@H]2COC(N)=O (stereo not given in full) | 244 | 3.2 | 8 |  |  | Change (Mus musculus [19]): -43%; E1/2 (Mus musculus [20]): -0.42
C#CCN(C)C1=C(C)C(=O)C2=C(C1=O)[C@H](COC(N)=O)C1(OC)[C@@H]3N[C@@H]3CN21 (stereo not given in full) |  |  | 16 | 210 | 0.8 | 
COC12[C@@H]3N[C@@H]3CN1C1=C(C(=O)C(NCC3CCCO3)=C(C)C1=O)[C@@H]2COC(N)=O (stereo not given in full) | 289 | 0.4 | 64 |  |  | T/C (Mus musculus [21]): 326%; T/C (Mus musculus [22]): 173%; T/C (Mus musculus [23]): 146%; Change (Mus musculus [19]): -54%; Survivors (Mus musculus [24]): 1; Change (Mus musculus [25]): -72%; T/C (Mus musculus [26]): 179%; Survivors (Mus musculus [27]): 3; Change (Mus musculus [28]): -76%; Change (Mus musculus [29]): -44%; T/C (Mus musculus [30]): 240%; Change (Mus musculus [31]): -19%; Change (Mus musculus [32]): -58%; Survivors (Mus musculus [33]): 1; E1/2 (Mus musculus [20]): -0.41; Survivors (Mus musculus [34]): 4; Change (Mus musculus [35]): -62%; Change (Mus musculus [36]): -25%; Change (Mus musculus [37]): -13%; Change (Mus musculus [38]): -54%
CO[C@@]12[C@H](COC(N)=O)C3=C(C(=O)C(C)=C(N)C3=O)N1C[C@H]1[C@@H]2N1C (stereo not given in full) [PORFIROMYCIN] |  |  | 16 | 225 | 0.8 | 
COC12[C@@H]3N[C@@H]3CN1C1=C(C(=O)C(NCc3cccnc3)=C(C)C1=O)[C@@H]2COC(N)=O (stereo not given in full) |  |  | 4 | 167 | 3.2 | 
COC12[C@@H]3N[C@@H]3CN1C1=C(C(=O)C(NCCCCl)=C(C)C1=O)[C@@H]2COC(N)=O (stereo not given in full) |  |  | 2 | 140 | 6.4 | 
C=CCNC1=C(C)C(=O)C2=C(C1=O)[C@H](COC(N)=O)C1(OC)[C@H]3[C@@H](CN21)N3C (stereo not given in full) |  |  | 4 | 189 | 3.2 | 
